T cruzi repl: inhibitors of intracellular T. cruzi growth, primary screen, luminescence, NIH3T3 host cells; T. cruzi beta-gal in NIH3T3, 90 h; inhibition, % (concentration not given with the values); actives 1.4% (n = 300,000); AID 1885, 2009;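 active = mean inhibition across valid replicates above about 55%, limit read from the data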;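 note: signal also drops with host cell toxicity which is not excluded here; higher percent means less beta-gal luminescence so fewer parasites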
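Read-out: Parasite load inhibition, % | Test system: Mouse NIH/3T3 fibroblasts infected with β-gal-expressing T. cruzi Tulahuen C4 | Amount: 5,000 cells/well | Medium: DMEM, 2% fetal bovine serum | Signal: GalScreen β-gal luminescence, detergent lysis, 60 min | Timing: 3 h attach, ≥90 h co-culture | Also added: Tulahuen C4 trypomastigotes, 5000/well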
CHOP UPR activ: activators of apoptotic CHOP UPR arm, primary screen, cell-based, CHO-CHOP luciferase reporter, luminescence, uHTS; UPR activation; percent of tunicamycin response over DMSO baseline; activation, % at 10 µM; actives 0.34% (n = 330,000);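 active = at 10 µM dose, activation of 40% or more, normalized to positive control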
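System: CHO-CHOP luciferase reporter cell line | Buffer or medium: F12 medium containing 10% fetal bovine serum | Doses: One dose, 10 µM in 0.5% DMSO | Times: 6 h compound exposure at 37 °C after overnight seeding | Signal: Luciferase luminescence | Read-out: % activation vs tunicamycin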
CSC inhib: cancer stem cell viability inhibitors, primary screen, luminescence; actives 1.1% (n = 300,000); AID 2717, 2010; cancer stem cell-like cells viability; inhibition, % at 7.5 µM; in the data active = inhibition above about 75%; tested in HMLE shEcad cells
Mdm2 MdmX PPI: inhibitors of human Mdm2-MdmX association, primary screen, cell-based, luminescence, split luciferase, SaOS-2, uHTS; Protein Mdm4 (Homo sapiens) + E3 ubiquitin-protein ligase Mdm2 (Homo sapiens), …; inhibition, % at 8 µM; SaOS-2 split-luciferase Mdm2/MdmX complementation; actives 3% (n = 330,000); AID 485346, 2010;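 active = inhibition of at least 50% at 8 µM in the primary screen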
Target sequence (O15151 whole entry, looked up): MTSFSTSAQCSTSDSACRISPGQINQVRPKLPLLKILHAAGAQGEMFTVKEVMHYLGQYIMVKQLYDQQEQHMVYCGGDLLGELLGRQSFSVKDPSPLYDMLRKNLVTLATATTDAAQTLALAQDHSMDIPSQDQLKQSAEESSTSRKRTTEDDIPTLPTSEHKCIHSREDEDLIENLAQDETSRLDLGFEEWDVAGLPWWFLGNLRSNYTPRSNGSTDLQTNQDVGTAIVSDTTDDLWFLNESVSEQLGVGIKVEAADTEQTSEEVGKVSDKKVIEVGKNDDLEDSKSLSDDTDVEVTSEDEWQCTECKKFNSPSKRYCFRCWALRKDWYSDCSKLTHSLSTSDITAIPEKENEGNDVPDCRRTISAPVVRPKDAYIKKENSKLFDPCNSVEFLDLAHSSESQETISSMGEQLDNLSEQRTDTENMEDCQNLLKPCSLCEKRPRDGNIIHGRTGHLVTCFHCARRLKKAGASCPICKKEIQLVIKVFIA
Target sequence (Q00987 whole entry, looked up): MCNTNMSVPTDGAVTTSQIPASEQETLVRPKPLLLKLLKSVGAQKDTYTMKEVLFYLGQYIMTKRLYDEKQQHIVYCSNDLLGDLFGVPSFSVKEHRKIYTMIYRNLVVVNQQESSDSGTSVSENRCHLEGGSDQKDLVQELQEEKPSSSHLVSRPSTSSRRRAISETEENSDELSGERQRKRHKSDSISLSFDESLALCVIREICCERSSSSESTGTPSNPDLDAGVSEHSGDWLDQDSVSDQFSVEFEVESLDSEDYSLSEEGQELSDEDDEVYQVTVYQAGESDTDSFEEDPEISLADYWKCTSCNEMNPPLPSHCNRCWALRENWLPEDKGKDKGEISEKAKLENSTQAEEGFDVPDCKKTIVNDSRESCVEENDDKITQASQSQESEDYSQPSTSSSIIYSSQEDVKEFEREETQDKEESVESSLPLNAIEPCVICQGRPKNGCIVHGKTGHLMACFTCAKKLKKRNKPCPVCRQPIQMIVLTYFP
UPR XBP1 act: activators of adaptive XBP1 UPR arm, primary screen, cell-based, CHO-XBP1 luciferase reporter, luminescence, uHTS; activation, % at 20 µM; actives 0.33% (n = 330,000); IRE1-XBP1 UPR activation; percent of tunicamycin response, DMSO as zero; AID 463104, 2010;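 active = versus positive control, 20 µM dose yields 30% or more activation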
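Material: CHO cell line with stable XBP1 luciferase reporter; schedule: 16-18 h cell attachment at 37 °C, then 6 h compound exposure; signal: glow luminescence from Steady-Glo reagent; medium: serum-containing F12 medium, 10% FBS; benchmarks: tunicamycin 10 µg/mL and vehicle-only wells; read-out: percent activation relative to tunicamycin reference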
Beta cell apopt: inhibitors of cytokine-induced beta cell apoptosis, primary screen, luminescence; actives 0.8% (n = 300,000); protection from apoptosis, % (concentration not given with the values); INS-1E cytokine-induced death, ATP luminescence, 48 h; percent of positive-control rescue, neutral wells zero;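 active = Every replicate reaches about 75%, or at least half do and their mean reaches it too, limit read from the data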;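 note: higher means more ATP so stronger rescue from cytokine killing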
Large screens that a line does not name were inactive. In the library only some 5% were active in any assay of this set; here they are far more common.

Cc1c(C)n(Cc2ccccc2)c2ccc(C(=O)NCCN3CCOCC3)cc12	none
Cc1ccc(CNc2nc(-c3cccs3)nc3ccccc23)cc1	CSC inhib 92
Cc1ccc(C)c(S(=O)(=O)N2CCN(c3nc(-c4cccnc4)nc4ccccc34)CC2)c1	none (no result: T cruzi repl, CSC inhib)
CCC(CO)Oc1cc(NCc2ccc(C)c(C)c2)c2ncn(C(C)C)c2c1 (centres undefined)	Beta cell apopt 101 (no result: T cruzi repl, CSC inhib)
CC(C)CCNC(=O)CNC(=S)N(Cc1ccccc1)Cc1cccnc1	T cruzi repl 61.0
O=C(c1cc(COc2ccc3ncccc3c2)on1)N1CCCCCC1	Beta cell apopt 91
COc1ccccc1Oc1ccc(NC(=O)Cc2ccccc2)cc1	none
Nc1ccccc1SCC(=O)Nc1nc(-c2ccccc2)cs1	CSC inhib 127
CC(=O)Nc1ccc(S(=O)(=O)c2ccc(N)cc2)cc1	none (no result: Beta cell apopt)
COc1cc(C(=O)N/N=C(\c2ccccc2)c2ccccn2)cc(OC)c1OC	T cruzi repl 55.0, Beta cell apopt 86.0
Cc1ccc(N(C(=O)CCl)C(C(=O)NC2CCCCC2)c2cccnc2)cc1C (centres undefined)	CSC inhib 88.3 (no result: CHOP UPR activ, Mdm2 MdmX PPI, UPR XBP1 act)
CC(=O)c1sc2nc(-c3ccccc3)cc(C)c2c1N	T cruzi repl 56.5
O=C(N/N=C/c1c(O)ccc2ccccc12)c1ccc[n+](CCO)c1	none
C[n+]1c2n(c3ccccc31)N=C(c1ccc(Cl)cc1)CS2	Beta cell apopt 76
COc1ccc(C(=O)NC(=S)Nc2ccccc2N2CCCCC2)cc1[N+](=O)[O-]	CSC inhib 101
C/C(CC(=O)NC1CCCCC1)=N\NC(=O)COc1ccc(C)cc1Br	none
COC(=O)C1CCN(CC(=O)Nc2cc(Cl)ccc2OC)CC1	T cruzi repl 55 (no result: CSC inhib)
CCOCCCNCc1ccc(OCCC(C)C)c(OC)c1	T cruzi repl 63.1
O=C(NCC1CCCO1)c1ccc([N+](=O)[O-])s1 (centres undefined)	T cruzi repl 67
N#Cc1c(-c2ccccc2)nc(SCc2cccc(Cl)c2)[nH]c1=O	CSC inhib 107.4
Cc1ccc(SCCNC(=S)Nc2ccc(C)cc2C)cc1	T cruzi repl 57.5
COc1ccc(CN2CCN(Cc3csc(C(C)=O)c3)CC2CCO)c(C)c1C (centres undefined)	T cruzi repl 55
CCC(C)(C)NC(=O)C(c1cccn1C)N(Cc1ccc(OC)cc1)C(=O)Cn1nnc2ccccc21 (centres undefined)	none
COC(=O)c1ccc(NC(=O)COC(=O)COc2cccc3c2OC(C)(C)C3)cc1	none (no result: T cruzi repl)
CCc1ccccc1NC(=O)CNC(=O)CNC(=O)c1cccs1	none (no result: T cruzi repl)
CCC(CC)NC(=O)Cc1ccc(F)cc1	none
COc1ccc(CNCCC(c2ccc(OC)cc2)c2ccccc2OC)cc1 (centres undefined)	none
COc1ccc(N(CC(=O)NCCC2=CCCCC2)S(=O)(=O)c2ccccc2)cc1OC	T cruzi repl 59.8
O=C(NC(=S)NCc1ccccc1Cl)c1cccs1	none (no result: T cruzi repl, CSC inhib)
Cc1cccc(C)c1NC(=O)Cn1cnc2c(=O)n(C)c(=O)n(C)c21	none
CCNC(=O)N1CCOCC1	none
CC(C)CCc1noc(CN(C)CC2CCN(Cc3ccccc3)CC2)n1	T cruzi repl 55.0
CCN1CCN(CC(=O)N2CCCC(C(=O)c3ccc(Oc4ccccc4)cc3)C2)CC1 (centres undefined)	T cruzi repl 72
CCOC(=O)c1sc(-c2ccccc2)cc1NC(=O)Nc1ccccc1	T cruzi repl 55 (no result: CHOP UPR activ, Mdm2 MdmX PPI, UPR XBP1 act)
O=C(N/N=C/c1ccc(COc2ccc(Br)cc2)o1)c1ccc2c(c1)OCO2	none (no result: CSC inhib, Beta cell apopt)
C/C=C/c1ccc(OCC(O)CN(C)Cc2ccc(SC)cc2)c(OC)c1 (centres undefined)	T cruzi repl 60
CC(=O)Oc1ccc(/C=C2/SC(=S)N(Cc3ccccc3)C2=O)cc1	none
CCOC(=O)c1c(NC(=S)Nc2ccccc2)sc(C)c1C	none
O=C(CNc1ccccc1)N/N=C/c1ccc([N+](=O)[O-])o1	T cruzi repl 63.8
COc1ccccc1C(=O)NNC(=S)NC(=O)c1ccco1	Beta cell apopt 84 (no result: CSC inhib)
CC(C)Cc1ccc(CN2CCCC(NC(=O)CSc3nncn3C)C2)cc1 (centres undefined)	T cruzi repl 55.0
COc1ccc(NS(=O)(=O)c2ccc(N3CCCCC3)c(NC(=O)C(C)NC(N)=O)c2)cc1 (centres undefined)	none (no result: T cruzi repl)
CN1Cc2c(N3CCOCC3)nc3sc(C#N)c(N)c3c2CC1(C)C	none
COc1ccc(C)cc1N1C(=N)/C(=C2/Nc3ccccc3S2)C(c2ccccc2)C1=O (centres undefined)	CSC inhib 112 (no result: T cruzi repl, CHOP UPR activ, Mdm2 MdmX PPI, UPR XBP1 act)
COc1cc([N+](=O)[O-])cc(/C=N/NC(=O)c2cc(-c3ccccc3)nc3ccccc23)c1O	Beta cell apopt 79
O=C(CN1CCC(c2nc3ccccc3s2)CC1)NCc1ccccc1	T cruzi repl 64
COc1cc(CNc2ccc(O)cc2)cc(Br)c1OCc1ccccc1	none
C[C@H](NC(=O)Cc1ccccc1)C(=O)N1CCC2(CC1)NCCc1[nH]cnc12	none
O=C(c1cnc(N2CCN(c3ccccn3)CC2)c2ccccc12)N1CCN(c2cccc(Cl)c2)CC1	Beta cell apopt 75
CN=c1c([N+](=O)[O-])nn(-c2ccc3c(c2)OCCO3)n1O	T cruzi repl 61
CC(C)OC(=O)c1cn(-c2ccccc2)nc1-c1ccco1	T cruzi repl 56
Cc1ccc(OCCn2cc(/C(N)=N/O)c3ccccc32)cc1C	none
Cc1csc(NC(=O)Nc2ccc(Cl)cc2)n1	none
Cc1ccc(C(=O)NC(=C(Cl)Cl)S(=O)(=O)c2ccccc2)cc1	CSC inhib 98
Cc1ccc(-c2nc3c(c(=O)[nH]c(=O)n3CC(C)C)n2CC(C)C)cc1[N+](=O)[O-]	T cruzi repl 58.1
Cc1nc(NC(=O)c2ccc(Cl)cc2)sc1Cc1ccc2c(c1)OCO2	CSC inhib 78.9

Screens: PubChem, several laboratories
